In ChEMBL document CHEMBL2046427, “Nonhematotoxic naphthalene diimide modified by polyamine: synthesis and biological evaluation” (J Med Chem, 2012):
Active and inactive are the calls of the source. The calls are words filed in the database; no cut-off is given here.

Key:
HepG2 [1] = test: Cytotoxicity against human HepG2 cells after 48 hrs by MTT assay; assay type: functional, cell-based; details: HepG2, 48 h
How it was run: (§1)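 MTT conversion assay at 37 °C, 5% CO₂. […] Inhibition relative to untreated cells as 100%; IC50 by linear regression, mean of three independent experiments.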

MDA-MB-231 = test: Cytotoxicity against human MDA-MB-231 cells after 48 hrs by MTT assay; assay type: functional, cell-based; details: MDA-MB-231, 48 h; how it was run: as §1
HCT-116 = test: Cytotoxicity against human HCT116 cells after 48 hrs by MTT assay; assay type: functional, cell-based; details: HCT-116, 48 h; how it was run: as §1
HepG2 [2] = test: Cytotoxicity against human HepG2 cells assessed as cell nuclear shrinkage after 48 hrs by Hoechst 33342-based fluorescence-based high-content screening assay; assay type: functional
How it was run: (§2)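 HepG2 seeded 5 × 10³/well; after 12 h treated at 1, 5, 10, 15 and 30 μM for 48 h. Multiparameter cytotoxicity kit staining imaged by high-content screening: Hoechst 33342 for nuclear morphology, permeability dye (green nuclei) for membrane integrity, mitochondrial potential dye, and a weak-base dye for lysosomal mass/pH.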

HepG2 [3] = test: Cytotoxicity against human HepG2 cells assessed as mitochondrial permeability augmentation after 48 hrs by fluorescence-based high-content screening assay; assay type: functional, cell-based; how it was run: as §2
HepG2 [4] = test: Cytotoxicity against human HepG2 cells assessed as decrease in mitochondrial membrane potential after 48 hrs by fluorescence-based high-content screening assay; assay type: functional, cell-based; how it was run: as §2
HepG2 [5] = test: Cytotoxicity against human HepG2 cells assessed as acruement in lysosomal mass/pH after 48 hrs by fluorescence-based high-content screening assay; assay type: functional, cell-based; how it was run: as §2
HepG2 [6] = test: Cytotoxicity in human HepG2 cells assessed as loss of cell membrane integrity at 10 uM after 48 hrs by fluorescence-based high-content screening assay; assay type: functional
HepG2 [7] = test: Cytotoxicity in human HepG2 cells assessed as gain in lysosomal mass/pH at 10 uM after 48 hrs by fluorescence-based high-content screening assay; assay type: functional, cell-based
HepG2 [8] = test: Cytotoxicity in human HepG2 cells assessed as mitochondrial membrane damage at 10 uM after 48 hrs by fluorescence-based high-content screening assay; assay type: functional, cell-based
HepG2 [9] = test: Cytotoxicity in human HepG2 cells assessed as decrease in mitochondrial membrane potential at 10 uM after 48 hrs by fluorescence-based high-content screening assay; assay type: functional, cell-based
HepG2 [10] = test: Induction of apoptosis in human HepG2 cells assessed as phosphatidylserine externalisation at 10 uM after 48 hrs by annexinV/FITC-based high-content screening assay; assay type: functional, cell-based
How it was run: (§3)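 HepG2 in 24-well plates treated at 10 μM for 48 h, harvested and stained with annexin V–FITC/propidium iodide kit or cleaved caspase 3 indirect immunofluorescence. Imaging by high-content screening with target-activation analysis; comparison against control.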

HepG2 [11] = test: Induction of apoptosis in human HepG2 cells assessed as caspase 3 activation at 10 uM after 48 hrs by indirect immunofluorescence method; assay type: functional, cell-based; how it was run: as §3
HepG2 [12] = test: Induction of apoptosis in human HepG2 cells assessed as reactive oxygen species generation at 10 uM after 48 hrs by […]-based staining; assay type: functional, cell-based
How it was run: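 HepG2 given 10 μM for 48 h; intracellular ROS by DCFH-DA staining imaged by high-content screening, compared with untreated control.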

H22 [13] = test: Antitumor activity against mouse H22 cells xenografted in Kunming mouse assessed as tumor growth inhibition at 0.2 mg/kg, iv administered on day 8 post-tumor injection for 7 days measured on day 16 relative to vehicle treated control; assay type: functional; details: read-out: GI
How it was run: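 Male Kunming mice, 5 weeks, 18−22 g, injected sc with 2 × 10⁶ H22 cells. From day 8, randomized groups got caudal vein injection (0.2 or 5 mg/kg, or physiologic saline) for 7 consecutive days. On day 16 tumours excised and weighed; inhibitory rate (%) = [(A − B)/A] × 100 using mean tumour weights of control (A) and treated (B). Tumours formalin-fixed, H&E-stained.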

H22 [14] = test: Antitumor activity against mouse H22 cells xenografted in Kunming mouse assessed as decrease in cell survival at 0.2 mg/kg, iv administered on day 8 post-tumor injection for 7 days measured on day 16 by hematoxylin and eosin staining relative to vehicle treated control; assay type: functional, organism-based; design: dose 0.2 mg/kg
H22 [15] = test: Antitumor activity against mouse H22 cells xenografted in Kunming mouse assessed as median survival time at 0.2 […], iv administered 24 hrs post-tumor injection for 7 days (reference value: 12.7 +/- 2.5 days); assay type: functional
How it was run: (§4)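 Kunming mice bearing H22 cells; iv (caudal vein) dosing or physiologic saline control started 24 h after inoculation and given for 7 consecutive days. Median survival time recorded per group; activity judged as increase in lifespan versus saline control.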

H22 [16] = test: Antitumor activity against mouse H22 cells xenografted in Kunming mouse assessed as median survival time at 0.2 […], iv administered 24 hrs post-tumor injection for 7 days relative to vehicle treated control; assay type: functional; how it was run: as §4
H22 [17] = test: Antimetastatic activity against mouse H22 cells xenografted in Kunming mouse assessed as decrease in lung tumor burden at 0.2 mg/kg, iv administered on day 11 post-tumor injection for 7 days measured on day 18 relative to vehicle treated control; assay type: functional, organism-based; design: dose 0.2 mg/kg
H22 [18] = test: Antimetastatic activity against mouse H22 cells xenografted in Kunming mouse assessed as decrease in lung metastasis focuses at 0.2 mg/kg, iv administered on day 11 post-tumor injection for 7 days measured on day 18 relative to vehicle treated control; assay type: functional, organism-based; design: dose 0.2 mg/kg
H22 [19] = test: Antimetastatic activity against mouse H22 cells xenografted in Kunming mouse assessed as tumor weight at 0.2 mg/kg, iv administered on day 11 post-tumor injection for 7 days measured on day 18 (reference value: 0.34 +/- 0.15 g); assay type: functional
Mus musculus [20] = test: Toxicity in mouse H22 cells bearing Kunming mouse assessed as weight loss at 0.2 mg/kg, iv administered for 7 days measured on day 8 relative to vehicle treated control; assay type: organism-based; design: dose 0.2 mg/kg, route intravenous; details: in vivo, 168 h
How it was run: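 Body weight tracked during 7 consecutive days of daily iv dosing in tumour-bearing Kunming mice, with saline controls; animals killed on day 8.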

Mus musculus [21] = test: Toxicity in mouse H22 cells bearing Kunming mouse assessed as decrease in platelet number at 0.2 mg/kg, iv administered for 7 days measured on day 8 relative to vehicle treated control; assay type: organism-based; design: dose 0.2 mg/kg, route intravenous; details: in vivo, 168 h
How it was run: (§5)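 Tumour-bearing Kunming mice (10/group) dosed iv daily for 7 days, then killed on day 8. Blood and bone marrow counted on a Coulter counter for platelets, RBC, WBC and marrow cells. Spleen and thymus weighed; organ index (%) = (organ weight/body weight) × 100. Mean ± SD; Student's t test or ANOVA with q test versus saline.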

Mus musculus [22] = test: Toxicity in mouse H22 cells bearing Kunming mouse assessed as decrease in red blood cells number at 0.2 mg/kg, iv administered for 7 days measured on day 8 relative to vehicle treated control; assay type: organism-based; design: dose 0.2 mg/kg, route intravenous; details: in vivo, 168 h; how it was run: as §5
Mus musculus [23] = test: Toxicity in mouse H22 cells bearing Kunming mouse assessed as decrease in white blood cells number at 0.2 mg/kg, iv administered for 7 days measured on day 8 relative to vehicle treated control; assay type: organism-based; design: dose 0.2 mg/kg, route intravenous; details: in vivo, 168 h; how it was run: as §5
Mus musculus [24] = test: Hematotoxicity in mouse H22 cells bearing Kunming mouse assessed as decrease in bone marrow cell numbers at 0.2 mg/kg, iv administered for 7 days measured on day 8 relative to vehicle treated control; assay type: organism-based; design: dose 0.2 mg/kg, route intravenous; details: in vivo, 168 h; how it was run: as §5
Mus musculus [25] = test: Toxicity in mouse H22 cells bearing Kunming mouse assessed as change in spleen index number at 0.2 mg/kg, iv administered for 7 days measured on day 8 relative to vehicle treated control; assay type: organism-based; design: dose 0.2 mg/kg, route intravenous; details: in vivo, 168 h; how it was run: as §5
Mus musculus [26] = test: Toxicity in mouse H22 cells bearing Kunming mouse assessed as change in thymus index number at 0.2 mg/kg, iv administered for 7 days measured on day 8 relative to vehicle treated control; assay type: organism-based; design: dose 0.2 mg/kg, route intravenous; details: in vivo, 168 h; how it was run: as §5
Mus musculus [27] = test: Toxicity in mouse H22 cells bearing Kunming mouse assessed pathological changes in spleen at 0.2 mg/kg, iv administered for 7 days measured on day 8 by hematoxylin and eosin staining relative to vehicle treated control; assay type: organism-based; design: dose 0.2 mg/kg, route intravenous; details: in vivo, 168 h
Mus musculus [28] = test: Toxicity in mouse H22 cells bearing Kunming mouse assessed pathological changes in heart at 0.2 mg/kg, iv administered for 7 days measured on day 8 by hematoxylin and eosin staining relative to vehicle treated control; assay type: organism-based; design: dose 0.2 mg/kg, route intravenous; details: in vivo, 168 h
Mus musculus [29] = test: Toxicity in mouse H22 cells bearing Kunming mouse assessed pathological changes in liver at 0.2 mg/kg, iv administered for 7 days measured on day 8 by hematoxylin and eosin staining relative to vehicle treated control; assay type: organism-based; design: dose 0.2 mg/kg, route intravenous; details: in vivo, 168 h
Mus musculus [30] = test: Toxicity in mouse H22 cells bearing Kunming mouse assessed pathological changes in lung at 0.2 mg/kg, iv administered for 7 days measured on day 8 by hematoxylin and eosin staining relative to vehicle treated control; assay type: organism-based; design: dose 0.2 mg/kg, route intravenous; details: in vivo, 168 h
Mus musculus [31] = test: Toxicity in mouse H22 cells bearing Kunming mouse assessed pathological changes in kidney at 0.2 mg/kg, iv administered for 7 days measured on day 8 by hematoxylin and eosin staining relative to vehicle treated control; assay type: organism-based; design: dose 0.2 mg/kg, route intravenous; details: in vivo, 168 h
Mus musculus [32] = test: Toxicity in mouse H22 cells bearing Kunming mouse assessed pathological changes in brain at 0.2 mg/kg, iv administered for 7 days measured on day 8 by hematoxylin and eosin staining relative to vehicle treated control; assay type: organism-based; design: dose 0.2 mg/kg, route intravenous; details: in vivo, 168 h

For Cl.NCCCNCCCCNCCCN1C(=O)c2ccc3c4c(ccc(c24)C1=O)C(=O)N(CCCNCCCCNCCCN)C3=O, the IC50 (HepG2 [1]) was 1.22 µM, the IC50 (MDA-MB-231) was 0.45 µM and the IC50 (HCT-116) was 0.13 µM. The Activity (HepG2 [2]) was “Dose-dependent effect”, the Activity (HepG2 [3]) was “Dose-dependent effect” and the Activity (HepG2 [4]) was “Dose-dependent effect”. The Activity (HepG2 [5]) was “Dose-dependent effect”, the Activity (HepG2 [6]) was “Active” and the Activity (HepG2 [7]) was “Active”. For the same compound, the Activity (HepG2 [8]) was “Active”, the Activity (HepG2 [9]) was “Active” and the Activity (HepG2 [10]) was “Active”. For the same compound, the Activity (HepG2 [11]) was “Active”, the Activity (HepG2 [12]) was “Active” and the inhibition in vivo at 0.2 mg/kg (H22 [13]) was 51.8%. For the same compound, the Activity (H22 [14]) was “Active”, the MST (H22 [15]) was 29.8 days and the Ratio (H22 [16]) was 2.3. The Activity (H22 [17]) was “Active”, the Activity (H22 [18]) was “Active” and the Activity (H22 [19]) was 0.17 g. The Activity (Mus musculus [20]) was “Non-toxic”, the Activity (Mus musculus [21]) was “Non-toxic” and the Activity (Mus musculus [22]) was “Non-toxic”. The Activity (Mus musculus [23]) was “Non-toxic”, the Activity (Mus musculus [24]) was “Non-toxic” and the Activity (Mus musculus [25]) was “Non-toxic”. For the same compound, the Activity (Mus musculus [26]) was “Non-toxic”, the Activity (Mus musculus [27]) was “Non-toxic” and the Activity (Mus musculus [28]) was “Non-toxic”. For the same compound, the Activity (Mus musculus [29]) was “Non-toxic”, the Activity (Mus musculus [30]) was “Non-toxic” and the Activity (Mus musculus [31]) was “Non-toxic”. For the same compound, the Activity (Mus musculus [32]) was “Non-toxic”.
